# This is a sample that favours compounds with a hit; in the whole collection about 1.5% have one here.
# C8 TRAIL sens = sensitizes caspase-8 expressing cells to TRAIL; NB7+C8 cells + TRAIL, ATPlite viability luminescence; inhibition (viability loss, TRAIL sensitization), % at 10 µM; actives 1% (n = 360,000); AID 624354;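 active means compounds causing at least 50% loss of cell viability in the single-dose screen, relative to plate controls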
# PPC-1+TRAIL kill = compounds killing PPC-1 cancer cells with TRAIL present (potentiator screen, no TRAIL-free arm); cell killing (% activity), % at 4 µM or 5 µM; PPC-1 cells + TRAIL, ATPLite viability luminescence; actives 0.41% (n = 220,000); AID 1443;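 active means cell killing above 50% in the first pass at 4 µM, then a duplicate retest at 5 µM averaging 50% or more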;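 further: plate controls were cells with TRAIL plus DMSO for no effect and medium-only wells lacking cells for full effect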
# FLuc inh counter = inhibits firefly luciferase, flagging false hits in luciferase inhibition screens; ATPLite firefly luciferase biochemical luminescence, 10 min; inhibition, % at 10 µM; actives 1.5% (n = 200,000); P08659; AID 1006;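 active means inhibition above about 50% when tested at 10 µM, limit read from the data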
# FLuc act counter = firefly luciferase counter-screen for stimulation assays | ATPlite luciferase biochemical, luminescence, 10 min; 0 = ATP-free wells, 1 = DMSO control | activation factor at 10 µM | 200,000 tested, under 10 active;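 active means luciferase activation factor, scaled between plate controls, of at least 2 with compound at 10 µM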
#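 Assay system – cell-free luciferase reagent · Medium – PBS-based ATP solution · Dosing – test compounds dosed from 2 mM stocks in 100% DMSO · Timing – 10 min, room temperature · Technique – light output (luminescence) · Measure – luminescence gain marking luciferase activators · Controls – No-ATP low control, compound-free enzyme-plus-ATP high control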
# Numbers without * were called inactive; · = not tested or not shown.
SMILES,C8 TRAIL sens,PPC-1+TRAIL kill,FLuc inh counter,FLuc act counter
O=C(CSc1ncccc1-c1nc2ccccc2[nH]1)NC1CC1,11,4,1,1
CC1CN(C(=O)c2cccc(S(=O)(=O)N3CCN(c4ccccc4)CC3)c2)CC(C)O1 (stereo unspecified),4,·,·,·
O=C(CNS(=O)(=O)c1cccc(Cl)c1)Nc1ccc(-c2nc3ccccc3s2)cc1,36,33,9,0.9
O=C1C(C=NCc2ccncc2)=C(O)c2ccccc21,-23,3,-2,1
O=C1C2C3C=CC(CC3)C2C(=O)N1/N=C/c1ccc(O)cc1 (stereo unspecified),31,26,63*,0.4
CCN1/C(=C/c2ccc3cccc(C)c3[n+]2CC)Sc2ccccc21,61*,25,-4,1
COC(=O)c1cc(NC(=O)Cn2c(=O)oc3ccccc32)cc(C(=O)OC)c1,6,·,·,·
CC(C)OP(=O)(OC(C)C)C(Nc1ccccc1)c1cccnc1 (stereo unspecified),17,-6,·,·
O=[N+]([O-])c1ccc(CS(=O)c2ccccc2)cc1 (stereo unspecified),-10,·,·,·
COc1ccc2nc(N=Nc3ccc(O)c4ccccc34)sc2c1,55*,41,18,0.8
O=C(N/N=C/c1ccc2c(c1)OCO2)c1ccc2ccccc2n1,46,19,67*,0.3
CCCC(=O)N1CCCC(c2cc(C(=O)Nc3ccccc3)no2)C1 (stereo unspecified),52*,·,·,·
N/C(=N\OC(=O)CCCc1ccccc1)c1cccnc1,-11,-3,50*,0.5
O=C1CC2(CCN(C(=O)C(=O)c3c[nH]c4ccccc34)CC2)Oc2ccccc21,-3,·,·,·
CCCCC1CC2=C(C(=O)OC(C)(C)O2)C(c2ccc3ccccc3c2)O1 (stereo unspecified),-5,·,·,·
O=C(NCc1ccco1)c1cc(-c2ccc3c(c2)OCO3)on1,31,33,15,0.8
CSCCC(NC(=O)OC(C)(C)C)C(=O)Oc1ccc2c(=O)c(-c3ccc4c(c3)OCCO4)coc2c1 (stereo unspecified),56*,32,26,0.7
CN(C)C=C1C(=O)c2ccccc2C1=O,3,9,-1,1
COc1ccccc1C(=O)NC(CCSC)C(=O)OCC(=O)N1CCCC1=O (stereo unspecified),6,·,·,·
NC(=S)NN=C1c2ccccc2-c2c(F)c(F)c(F)c(F)c21,71*,·,·,·
CC(=O)Nc1cccc(-c2ccnc3c2CC(C(=O)NCc2cccc(Cl)c2)O3)c1 (stereo unspecified),17,·,·,·
CC(C)c1ccc(/C=c2\sc3n(c2=O)C(N)=C(C#N)C(c2ccc(C(C)C)cc2)C=3C(N)=O)cc1 (stereo unspecified),63*,·,·,·
Cc1cc(C)cc(Cn2cc(CN3CC(N4CCSCC4)CS3(=O)=O)nn2)c1 (stereo unspecified),-21,·,·,·
COc1ccc(/C=N/OC(=O)Nc2ccccc2OC)cc1,52*,29,84*,0.2
CNC(=O)c1[nH]cnc1C(=O)NCC(=O)OCc1ccccc1,-6,·,·,·
SMILES,C8 TRAIL sens,PPC-1+TRAIL kill,FLuc inh counter,FLuc act counter
COc1ccc(NC(=O)c2csc(Cc3ccccc3)n2)cc1,13,9,16,0.8
COC(=O)c1sc2nc3c(cc2c1N)CCCC3,30,18,60*,0.4
c1ccc2[nH]c(NCc3ccc4c(c3)OCO4)nc2c1,14,49,82*,0.2
CC(Nc1c[nH]c(=O)[nH]c1=O)c1ccccc1 (stereo unspecified),-25,·,·,·
COc1cc(F)ccc1-c1csc(C(NC(C)=O)c2ccc(F)c(F)c2)n1 (stereo unspecified),14,·,·,·
COc1ccc(NC(=O)Nc2cc(C)ccn2)cc1,59*,·,·,·
CCCn1ccnc1SCC(=O)Nc1c(C)n(C)n(-c2ccccc2)c1=O,-16,·,·,·
CN(NC(=O)C(C)(C)C)c1nc(-c2ccccc2)nnc1C(F)(F)F,56*,19,-4,1
O=C(c1ccccc1)c1cnc(Nc2ccccc2Cl)s1,31,29,62*,0.4
Nc1ccc2ncccc2c1,-9,14,2,1
O=C(COC(=O)c1ccc([N+](=O)[O-])o1)Nc1ccc(F)cc1,13,·,·,·
C#Cc1ccc(NC(=O)C2(C)CCN2C(=O)c2ccccc2CCc2ccccc2)cc1 (stereo unspecified),89*,·,·,·
Cc1cc(C)c(C)c(S(=O)(=O)N2CCC(C(=O)NCCCN3CCCC3=O)CC2)c1C,-1,·,·,·
CS(=O)(=O)c1ccc2nc(NC(=O)c3cc([N+](=O)[O-])cc([N+](=O)[O-])c3)sc2c1,-3,·,·,·
COC(=O)c1ccccc1NC(=O)c1nc(S(=O)(=O)Cc2ccccc2)ncc1Cl,95*,·,·,·

# Screens deposited in PubChem BioAssay by Sanford-Burnham Center for Chemical Genomics.
